Results collected from several papers.
Each line is one published result; the experiments were not run side by side.
Target: Rho-associated protein kinase 2 (ROCK2, Homo sapiens, UniProt O75116)

| SMILES | assay | setting | measurement | result |
| --- | --- | --- | --- | --- |
| COc1cc(Nc2cnc(C#N)c(O[C@H](C)CN(C)C)n2)ncc1-c1cnn(C)c1 | enzyme activity, inhibitor, radiometric | 10 µM | remaining activity | 40% |
| CC(=O)N1CCC(c2ccc(C(=O)NC3=NCCN3)cc2C(F)(F)F)CC1 | cell-free assay, competition with immobilised ligand | 1 µM | remaining binding | 73% |
| CCCS(=O)(=O)Nc1ccc(F)c(C(=O)c2c[nH]c3ncc(-c4ccc(Cl)cc4)cc23)c1F | enzyme activity, inhibitor | 1 µM | inhibition | < 10% |
| C=CC(=O)Nc1cc(Nc2nccc(Nc3cc(Cl)c(F)cc3C(C)(C)O)n2)c(OC)cc1N1CC[C@@H](N(C)C)C1 | enzyme activity, inhibitor | 1 µM | inhibition | 15% |
| CN(c1ncccc1CNc1nc(Nc2ccc3c(c2)CC(=O)N3)ncc1C(F)(F)F)S(C)(=O)=O | enzyme activity, inhibitor | 1 µM | inhibition | 11.3% |
| O=C(Nc1cnn(-c2csc(C(=O)NC3COC3)c2)c1)Nc1ccccc1Cl | enzyme activity, inhibitor | 5 µM | remaining activity | 100% |
| Nc1nc(Nc2ccccc2)sc1C(=O)c1c(F)cccc1F | enzyme activity, inhibitor | 10 µM | remaining activity | 55% |
| CCS(=O)(=O)c1cc2cc(C[C@@](O)(CC(C)(C)c3ccc(F)cc3C(N)=O)C(F)(F)F)[nH]c2cn1 | cell-free assay, competition with immobilised ligand | 1 µM | remaining binding | 76% |
| CC(C)(C)C(=O)c1sc(NC2CCCCC2)nc1N | enzyme activity, inhibitor | 10 µM | remaining activity | 107% |
| Cc1ccc(NC(=O)c2ccc(C)c(C(F)(F)F)c2)cc1C#Cc1nn(C2CCC(O)CC2)c2ncnc(N)c12 (stereo not drawn) | cell-free assay | 10 µM | remaining signal | 56% |
| CO[C@@H](C)c1c(Nc2ccc([C@@H](N(C)C(=O)C3CCS(=O)(=O)CC3)C(F)(F)F)cc2)cnc2cc(Cl)nn12 | cell-free assay, competition with immobilised ligand | 1 µM | remaining binding | 100% |
| CN1CC(Oc2cnc(C#N)cc2-c2ccn3nc(NC(=O)C4CC4)cc3c2)C1 | enzyme activity, inhibitor | 1 µM | inhibition | 5% |
| CN([C@@H]1CCc2c(CC(=O)O)c3ccccc3n2C1)S(=O)(=O)c1ccc(F)cc1 | cell-free assay, competition with immobilised ligand | 1 µM | remaining binding | 100% |
| CCOc1cc(-c2nncn2C)ccc1Nc1ncc2cc(C)nc(NCC(C)(C)C)c2n1 | enzyme activity, inhibitor, FRET | 1 µM | inhibition | < 15% |
| Cn1cnc(Br)c1C1=CN(c2ncnc3[nH]cnc23)CCS1 | enzyme activity, inhibitor, radiometric | 2 µM | inhibition | 77.6% |
| C[C@H](c1ccnc(Nc2nc3ccc(-c4cc(N(C)C)ncn4)cc3[nH]2)c1)N1CCN(C(=O)CC(F)(F)F)CC1 | cell-free assay, competition with immobilised ligand | 0.1 µM | remaining binding | 100% |
| Cc1ccc(Nc2nccc(N(C)c3ccc4c(C)n(C)nc4c3)n2)cc1S(N)(=O)=O | enzyme activity, inhibitor | 0.3 µM | inhibition | -15% |
| Cn1cncc1C1=CN(c2ncnc3[nH]cnc23)CCS1 | enzyme activity, inhibitor, radiometric | 50 nM | inhibition | 19.6% |

| SMILES | assay | setting | measurement | result |
| --- | --- | --- | --- | --- |
| COc1cc2ncnc(Nc3ccc(Oc4ccccc4)c(C)c3C)c2cc1OC | enzyme activity, inhibitor | 1 µM | inhibition | 8% |
| Cn1c(=O)n(-c2ccc(C(C)(C)C#N)cc2)c2c3cc(-c4cnc5ccccc5c4)ccc3ncc21 | enzyme activity, inhibitor | 10 µM | remaining activity | 84% |
| N#CCCc1ccc2c(c1)-c1[nH]c3ccc([N+](=O)[O-])cc3c1CC(=O)N2 | cell-free assay | 0.5 µM | remaining signal | 28.6% |
| Oc1cccc(-c2nc(N3CCOCC3)c3oc4ncccc4c3n2)c1 | enzyme activity, inhibitor | 10 µM | remaining activity | 91% |
| CS(=O)(=O)CCNCc1ccc(-c2ccc3ncnc(Nc4ccc(OCc5cccc(F)c5)c(Cl)c4)c3c2)o1 | cell-free assay | 0.5 µM | remaining signal | 92.7% |
| O=C(Nc1cnc(Oc2ccc(F)cc2)nc1)N1CCc2ncccc2[C@@H]1c1ccc(F)cc1 | cell-free assay, competition with immobilised ligand | 1 µM | remaining binding | 100% |
| CNCc1ccc(-c2cc(-c3nc(-c4ccc(S(=O)(=O)C(C)C)cc4)cnc3N)on2)cc1 | enzyme activity, inhibitor | 2 µM | inhibition | 13% |
| CC/C(=N\NC(=O)NCc1cccc(O)c1)c1ccc(O)c(C)c1O | enzyme activity, inhibitor | 0.1 µM | inhibition | 82.6% |
| CNC(=O)c1cc(Oc2ccc(NC(=O)Nc3ccc(Cl)c(C(F)(F)F)c3)cc2)ccn1 | enzyme activity, inhibitor | 0.3 µM | inhibition | -11% |
| CC(C)(C)c1nc2c(s1)c1nc(N)ncc1c1ccc(NS(=O)(=O)c3c(F)cccc3F)c(F)c12 | enzyme activity, inhibitor, radiometric | 1 µM | remaining activity | 100% |
| CC(C)c1ccc(NC(=O)c2cccs2)c(-c2nc3ccccc3[nH]c2=O)c1 | enzyme activity, inhibitor | 1 µM | activity vs control | 119% |
| COc1cccc(CNC(=O)c2nc3scc(COCc4ccc(C(=O)O)cc4)c3c(=O)[nH]2)c1 | cell-free assay, competition with immobilised ligand | 1 µM | remaining binding | 69.1% |
| CCCOc1ccc(OC)c(F)c1C(=O)c1ccc(C(=O)N[C@@H]2CNC[C@H]2NC(=O)c2ccc3[nH]ncc3c2)cc1 | enzyme activity, inhibitor | 0.75 µM | remaining activity | 4% |
| O=S(=O)(NCCNC/C=C/c1ccc(Br)cc1)c1cccc2cnccc12 | cell-free assay | 0.5 µM | remaining signal | 15.4% |
| CNc1cccc2cc(C(=O)Nc3ccc(C(=O)O)cc3)c(=O)[nH]c12 | enzyme activity, inhibitor | 10 µM | inhibition | 7.9% |
| O=C1Nc2ccc(Cl)cc2C1=Cc1cc(Cl)c(O)c(Cl)c1 | cell-free assay | 0.5 µM | remaining signal | 90.6% |
| COc1ccc2c(c1)O[C@H](c1ccc(OC)c(OC)c1)C[C@@H]2NC(=O)C1(c2ccc3c(c2)OC(F)(F)O3)CC1 | cell-free assay, competition with immobilised ligand | 1 µM | remaining binding | 88% |
| CS(=O)(=O)Nc1cccc(-c2csc(NC(=O)CSc3nc4nccnc4c(=O)n3CCc3ccccc3)n2)c1 | enzyme activity, inhibitor | 10 µM | inhibition | 5% |
